Experiments:
[1] = test system: pp60v-src binding to plasma membranes (src receptor); conditions: previous experiments; ref Resh, 1989; cited from earlier work
[2] = test system: kin-src binding to plasma membranes (src receptor); assay: Competition of kin-src membrane binding by peptides or polypeptides; design: species or system vole
Procedure, shortened: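 [35S]methionine-labelled chimera translated in rabbit reticulocyte lysate (90 min, 30°C; Triton X-100 0.075% final), then incubated 30 min at 20°C with 1T cell P100 membranes with increasing myristylated peptide. Also tested: 8-mer at 92 µM, 15-mer at 58 µM, or in vitro translated competitor polypeptide. Pellets at 100,000 g; gel slices counted. Pellet without membranes subtracted; untreated membranes set to 100%.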

[3] = test system: pp60v-src binding to plasma membranes (src receptor); assay: Competition of pp60v-src membrane binding by peptides or polypeptides; design: species or system vole
Procedure, shortened: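 1T cell P100 membranes incubated with [35S]methionine-labelled, reticulocyte-lysate-translated protein plus increasing myristylated N-terminal peptides, including Lys→Asn or Arg variants. Nonmyristylated peptide served as control. Incubation 30 min at 20°C, then ultracentrifugation at 100,000 g. Gel slices counted by scintillation. Pellet without membranes subtracted; binding to untreated membranes normalised to 100%.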

[4] = test system: del 15-263 binding to vole cell membranes (P100); assay: Competition of del 15-263 membrane binding by MGYsrc peptide
Procedure, shortened: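 In vitro translated [35S]methionine-labelled deletion mutant (rabbit reticulocyte lysate) incubated with vole P100 membranes with increasing myristylated src peptide. Binding quantitated by gel slice scintillation counting, pellet without membranes subtracted, untreated membranes set to 100%. In parallel, membranes were incubated 15 min at 20°C with 4 × 10^5 c.p.m. 125I-peptide, then 15 min with BS3 crosslinker, in the presence of increasing unlabelled peptide. After 100,000 g reisolation, SDS gel, and gamma counting of the excised band.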

NIH3T3 cells [5] = assay: Transformation: morphology and growth in soft agar; type: cell-based
Procedure, shortened: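 NIH3T3 cells transduced with PLJ retroviral vector carrying src or chimera, or with vector alone. G418-resistant clones expanded, then morphology examined by phase-contrast microscopy. Growth in soft agar scored +/− per clone.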

[6] = test system: plasma membrane-enriched fractions (P100) from vole cells; membrane-bound src receptor; assay: In vitro membrane binding of in vitro translated src proteins; conditions: for decrease in membrane-binding capacity versus wild type: P100 membranes from normal vole cells, average of three experiments, Fig. 5
NIH3T3 cells [7] = assay: Subcellular fractionation and immunofluorescence of G418-resistant NIH3T3 clones; type: cell-based; conditions: for Percent association with cell fraction P1 / Percent association with cell fraction P100: percentage of total src kinase activity; for Percent association with cell fraction P1: 1,000-g pellet; for Percent association with cell fraction P100: 100,000-g pellet
Procedure, shortened: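 G418-resistant NIH3T3 clones (retroviral transfer) labelled 1 h with 50 µCi/ml [35S]methionine. Cells lysed by hypotonic Dounce homogenisation and spun into a 1,000 g pellet (P1), a 100,000 g pellet (P100) and S100. Fractions adjusted to kinase buffer, immunoprecipitated with anti-p60 serum, and subjected to in vitro kinase assay. Analysed by SDS-PAGE and scintillation counting; each fraction given as percent of total kinase activity.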

myristyl transferase = assay: Efficiency of myristylation on translation in reticulocyte lysate; type: biochemical; conditions: rabbit reticulocyte lysate; densitometry; normalized to pp60v-src = 1; Table II
Procedure, shortened: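 Constructs translated in rabbit reticulocyte lysate for 90 min at 30°C, with either 0.4 µCi/µl [35S]methionine or 0.7 µCi/µl [3H]myristic acid. Products resolved by SDS gel; myristate-to-methionine incorporation ratio expressed relative to wild-type.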

[8] = peptide at 340 μM, 1T cell P100 membranes, Fig. 2

Substance: GNAAAAKKY [8 mer]
- inhibition of pp60v-src binding [1]: failed to detect inhibition
- inhibition of membrane binding of kin-src ([2]; peptide at 92 μM): 35%

Substance: GQ1WTTPLY [myristylated gag peptide, reference compound]
- effect on the binding of kin-src ([2]; data not shown): did not have a significant effect

Substance: GSSKSKPKDPSY [GYsrc]
- inhibition of pp60v-src membrane binding [3, 8]: 10-20%
- inhibition of kin-src membrane binding [2, 8]: 10-20%

Substance: GSSKSKPKDPSY [MGYsrc]
- inhibition of binding of the del 15-263 polypeptide ([4]; increasing MGYsrc, vole cell P100 membranes, Fig. 6): 80-90%
- Ki ([4]; read-out: Ki for membrane binding of del 15-263, vole P100 membranes, Fig. 7): 35 µM
- maximum inhibition of pp60v-src binding ([3]; competition never complete, on average, Figs. 2 and 4): 50-60%
- kin-src polypeptide released from the membrane by MGYsrc ([2]; from the shape of the binding curve in Fig. 2): ~75%

Substance: pp60v-src: protein product of the v-src gene of Rous sarcoma virus; NH2 terminus M G S S K S K P K D P S Q R
- morphology of expressing cells (NIH3T3 cells [5]; G418-resistant clonal populations, phase contrast, Fig. 3): fully transformed
- growth in soft agar (NIH3T3 cells [5]; G418-resistant clones, Table III prints + for all four clones of each): capable of growth in soft agar
- ratio of src protein in the pellet fraction +Mbs/-Mbs ([6]; 1T membranes (P100), 30 min at 20°C, average of four experiments, Fig. 1): 3.2
- Percent association with cell fraction P1 (NIH3T3 cells [7]; clone 1): 43%
- Percent association with cell fraction P100 (NIH3T3 cells [7]; clone 1): 47%
- Percent association with cell fraction P1 (NIH3T3 cells [7]; clone 2): 32%
- Percent association with cell fraction P100 (NIH3T3 cells [7]; clone 2): 61%
- Percent association with cell fraction P1 (NIH3T3 cells [7]; clone 3): 17%
- Percent association with cell fraction P100 (NIH3T3 cells [7]; clone 3): 67%
- Percent association with cell fraction P1 (NIH3T3 cells [7]; clone 4): 34%
- Percent association with cell fraction P100 (NIH3T3 cells [7]; clone 4): 57%
- polypeptide membrane associated in vivo (NIH3T3 cells [7]; hypotonic lysis and differential centrifugation, Table III): 80-90%
- subcellular localization in vivo (NIH3T3 cells [7]; indirect immunofluorescence and cellular fractionation): punctate membrane staining
- competition of radiolabeled kin-src binding by polypeptide ([2]; equimolar or submolar concentrations of in vitro translated polypeptide, data not shown): readily com- peted

Substance: v-src N5+9: mutant of v-src in which both lysines 5 and 9 were converted to asparagine
- Relative incorporation [3H]myristate/[35S]methionine (myristyl transferase): 0.93
- decrease in membrane-binding capacity versus wild type [6]: ~ 60%

Substance: v-src N5: mutant of v-src in which lysine 5 has been converted to asparagine
- Relative incorporation [3H]myristate/[35S]methionine (myristyl transferase): 0.99
- decrease in membrane-binding capacity versus wild type [6]: 30%

Substance: v-src N9: mutant of v-src in which lysine 9 has been converted to asparagine
- Relative incorporation [3H]myristate/[35S]methionine (myristyl transferase): 0.98
- decrease in membrane-binding capacity versus wild type [6]: 45%

From paper PMC2289653 (The Journal of Cell Biology, 1992)
